Measured values taken from ChEMBL document CHEMBL1135550, “Highly potent geminal bisphosphonates. From pamidronate disodium (Aredia) to zoledronic acid (Zometa)” (J Med Chem, 2002).
pIC50: −log10 of the molar value.

What was measured:
Rattus norvegicus [1] = organism: Rattus norvegicus; assay: Effective dose for increased serum urea level rats after a treatment period of 1 hr in renal tolerability model; format: functional
Mus musculus [2] = organism: Mus musculus; assay: Inhibition of mineralization in the calvaria assay of mouse; format: functional
Summary of the method: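 In vitro mineralization assay in mouse calvaria cultures. The read-out is calcium incorporation into the calvaria.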

Rattus norvegicus [3] = organism: Rattus norvegicus; assay: Effective dose for increased cancellous bone hydroxy proline in young interact rats after a treatment period of 10 days; format: functional; conditions: 240 h
[4] = Ratio of calvaria mineralization to calvaria bone resorption; format: functional
Rattus norvegicus [5] = organism: Rattus norvegicus; assay: Effective dose for increased radiographic bone density in young interact rats after a treatment period of 10 days; format: functional; conditions: 240 h
Rattus norvegicus [6] = assay: Effective dose after subcutaneous administration to TPTX rats for 50% reduction of hypercalcemia; format: functional; conditions: sc
Summary of the method: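 Young male rats (130-150 g) were thyroparathyroidectomized and allowed 4 days to recover, then fasting serum was sampled. Animals with serum Ca above 1.88 mM were discarded, and the rest were randomized into groups of 5. On days 5-8, 1,25(OH)2D3 (125 pmol/kg sc) was given with graded sc doses of bisphosphonate, and total serum calcium was measured. ED50 is the sc dose halving the hypercalcemia.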

Rattus norvegicus [7] = organism: Rattus norvegicus; assay: Effective dose for increased mucosal permeability of perfused ileal loop in rats after a treatment period of 2 hr in intestinal tolerability model; format: functional
Rattus norvegicus [8] = organism: Rattus norvegicus; assay: Effective dose for increased urinary excretion of MDH in rats after a treatment period of 14 days in renal tolerability model; format: functional, Urine
Rattus norvegicus [9] = organism: Rattus norvegicus; assay: Effective dose for increased cancellous bone calcium in young interact rats after a treatment period of 10 days; format: functional; conditions: 240 h
Rattus norvegicus [10] = organism: Rattus norvegicus; assay: Effective dose for increased cancellous bone area in young interact rats after a treatment period of 10 days; format: functional; conditions: 240 h
[11] = Therapeutic ratio comparing nephrotoxic potential versus bone antiresorptive potency ( reciprocal of ED50 (TPTX assay) / the total urinary malate dehydrogenase excretion); format: ADME; conditions: urine; read-out: Therapeutic ratio
Summary of the method: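 Ratio = (1/TPTX ED50 in mg/kg) ÷ total urinary malate dehydrogenase units, pooled from eight 24-h urine collections after starting repeated sc dosing. ED50 model: young male rats (130-150 g), thyroparathyroidectomized, 4-day recovery; rats with fasting serum Ca above 1.88 mM excluded; groups of 5. Days 5-8: 1,25(OH)2D3 125 pmol/kg sc plus graded sc bisphosphonate. ED50 = dose halving the hypercalcemia (total serum calcium).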

Mus musculus [12] = organism: Mus musculus; assay: Inhibition of bone resorption in the calvaria assay of mouse; format: functional

pIC50 (Mus musculus [2]): 4.00 | pIC50 (Mus musculus [12]): 6.70
Compound: NCCC(O)(P(=O)(O)O)P(=O)(O)O [PAMIDRONIC ACID]
ED100 (Rattus norvegicus [1]): 11 mg/kg | ED50 (Rattus norvegicus [3]): 0.21 mg/kg | Ratio [4]: 500 | ED50 (Rattus norvegicus [5]): 0.39 mg/kg | ED50 (Rattus norvegicus [6]): 0.061 mg/kg | NOL (Rattus norvegicus [7]): 10 mM | NOL (Rattus norvegicus [8]): 0.1 mg/kg | ED50 (Rattus norvegicus [9]): 0.0227 mg/kg | ED50 (Rattus norvegicus [10]): 7.1 µg/kg | selectivity ratio [11]: 1.2
